MBD2 inh = inhibitors of human MBD2 binding to methylated oligonucleotide; Q9UBB5; TR-FRET; inhibition, % at 4.4 µM; 370,000 compounds, 0.31% hits; AID 686964; in the data active = inhibition above about 13%
Target sequence (Q9UBB5 whole entry, looked up): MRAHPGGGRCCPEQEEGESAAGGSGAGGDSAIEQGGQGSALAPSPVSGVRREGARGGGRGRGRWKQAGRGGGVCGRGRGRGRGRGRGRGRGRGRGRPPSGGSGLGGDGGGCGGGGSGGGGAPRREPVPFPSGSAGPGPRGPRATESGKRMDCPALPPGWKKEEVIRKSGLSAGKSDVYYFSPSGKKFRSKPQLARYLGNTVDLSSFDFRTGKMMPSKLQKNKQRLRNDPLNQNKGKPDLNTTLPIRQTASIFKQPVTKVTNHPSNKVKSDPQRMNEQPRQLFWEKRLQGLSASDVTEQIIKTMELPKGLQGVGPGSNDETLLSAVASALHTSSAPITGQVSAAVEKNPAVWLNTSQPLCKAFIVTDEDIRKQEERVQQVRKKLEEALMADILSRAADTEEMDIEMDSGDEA
DSG3 Ab inh = human desmoglein-3 autoantibody binding inhibition; 310,000 compounds, 0.48% hits; AID 588358; binding (percent of control), % at 10 µM; DSG3-coupled beads, scFv-anti-DSG3-GFP binding, flow cytometry; stronger effect = lower value;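 active = binding more than 3 SD below its plate's average and above zero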;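 also: hits lower antibody fragment binding to DSG3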
NS3 helicase inh = blocks Hepatitis C virus NS3 helicase unwinding. inhibition, % at 10.9 µM. AID 1800. NS3 helicase DNA unwinding, Cy5 molecular beacon fluorescence. 290,000 compounds, 0.56% hits;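 active = inhibition above the mean of all tested compounds plus 3 SD, set per campaign, cut at about 35% in these data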;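 also: 0% = DMSO wells and 100% = thioflavine S control wells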
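Test system: hepatitis C virus NS3 helicase domain fragment enzyme. Also added: annealed dual-labelled DNA beacon duplex, ATP-started. Timing: 60 min unwinding reaction at 25 °C after ATP addition. Technique: Cy5 fluorescence. Measure: % inhibition of unwinding.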
UHRF1 binding = human UHRF1 methylated DNA binding inhibitors; Q96T88; UHRF1 binding to methylated oligo, TR-FRET; AID 687016; inhibition, % at 4.4 µM; 370,000 compounds, 0.75% hits; in the data active = inhibition above about 21%;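 also: UHRF1 SRA domain binding a hemimethylated CpG hairpin DNA probe; 0% = median of test compound wells and 100% = reference inhibitor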
SUMO1 PPI mod = SUMO1-SIM interaction modulation. P63165. SUMO1 binding to a labelled peptide, TR-FRET, 1 h. inhibition, % at 20 µM. 360,000 compounds, 0.33% hits; in the data active = inhibition above about 37%
Target sequence (P63165 whole entry, looked up): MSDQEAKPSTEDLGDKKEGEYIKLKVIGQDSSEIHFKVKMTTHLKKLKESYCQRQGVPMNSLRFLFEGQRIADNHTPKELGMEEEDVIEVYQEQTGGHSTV
DNMT1 inh = blocks human DNA methyltransferase DNMT1. P26358. 360,000 compounds, 0.83% hits. inhibition (reported as % activation of signal), % at 10 µM. DNMT1 molecular beacon, Hinp1I cleavage, fluorescence; in the data active = inhibition above about 50%
Starred values were filed as active, the others as inactive; . = not tested or not shown. Sampled rows, rich in hits. Any-hit rate of the full collection: about 2.5%.

SMILES	MBD2 inh	DSG3 Ab inh	NS3 helicase inh	UHRF1 binding	SUMO1 PPI mod	DNMT1 inh
CCN(C(=O)COC(=O)c1cc([N+](=O)[O-])ccc1N1CCOCC1)C1CCCCC1	-4.2	102.2	.	26.3*	-26.1	-1.4
CC(C)NC(=O)C1(C)CN(S(C)(=O)=O)CC(=O)N1CCOc1ccccc1 (stereo not given)	-4.8	.	.	40.3*	-0.1	.
COc1ccc(NC(=O)CSc2nc3cccnc3n2C)cc1	-0.9	110.7	3.1	-3.3	-3.8	0.6
COc1ccc(S(=O)(=O)N(C)CC(=O)N2CCCCC2)cc1Cl	-3.7	104.4	0.5	0.4	-1.6	0.2
COc1cc2sc3ccc(-c4ccc(N(C)C)nc4)cc3c(=O)c2cc1OC	4.1	.	.	16.8	.	.
CC(C)C[C@@H](COCc1ccc([N+](=O)[O-])cc1)N1CCN(C(=O)c2ccc(C(F)(F)F)cc2)CCC1=O	5.0	.	.	21.5*	-3.0	.
COc1ccc(C2(SCC(N)C(=O)O)c3ccccc3-c3ccccc32)cc1 (stereo not given)	2.8	72.2*	.	3.2	2.9	-31.2
Cc1cc(C(=O)OCC(=O)N2CC(=O)Nc3ccccc32)no1	3.1	97.8	1.9	0.3	1.3	-0.8
NC(=S)N/N=C\c1c2ccccc2cc2ccccc12	-3.2	121.2	-13.2	-10.4	-16.6	15.8
Cc1ccc(-c2nc(=O)[nH]c3ccccc23)cc1	-2.0	107.7	4.8	-3.6	-25.0	0.8
CCCCCn1nnnc1C1c2ccccc2OCC(=O)N1Cc1ccco1 (stereo not given)	2.5	.	.	3.1	.	.
O=C(N[C@H](C(=O)N1CCC[C@H]1C(=O)NC1CCCC1)C1CCCCC1)c1ccccn1	0.2	.	.	0.7	.	.
COc1ccc(C(=O)N/N=C(\C)c2ccc(NC(=O)Cc3ccccc3)cc2)c(OC)c1	-5.2	113.8	3.0	-2.2	46.5*	5.0
CCCNC(=O)c1ccc(-c2nn(C)c(=O)c3ccccc23)cc1	2.9	109.0	1.1	4.1	-5.1	0.1
CN(C)CCC(c1ccccc1)c1ccccn1 (stereo not given)	-3.2	99.6	10.8	1.6	2.6	-0.6
COC(=O)[C@]12C[C@H](CC(=O)N3CCN(C(=O)c4ccco4)CC3)C(=O)N(Cc3ccccc3)C1=C[C@H](C(C)(C)C)O[C@@H]2C	2.2	.	.	0.6	.	.
Cc1ccc(S(=O)(=O)N2CCC(=O)N(CCOCc3ccccc3C)CC2)cc1	-1.2	102.2	-4.0	-1.3	1.2	0.6
Cc1ccc(C(=O)NNC(=O)C(C)Sc2nc(N)cc(N)n2)cc1 (stereo not given)	7.8	99.2	4.8	20.8*	2.4	0.4
COc1ccc(NS(=O)(=O)c2cc(NC(=O)c3ccc(=O)[nH]n3)ccc2N2CCOCC2)cc1	-0.5	103.0	.	29.2*	-4.7	0.7
O=C1CCCC2=C1C(c1ccccc1)NC(=S)N2 (stereo not given)	-5.0	101.3	0.2	-1.9	-2.6	1.3
N#Cc1ccc(CSc2nnc(NC(=O)c3ccc4ncsc4c3)s2)cc1	0.1	92.5	-4.5	-0.6	39.9*	3.3
O=C1c2cccc3c(O)ccc(c23)C(=O)N1Cc1ccccc1	-28.3	124.5	8.2	-52.2	-82.0	68.2*
CC(C)C[C@@H](CO)N1CCN(C)CCC1=O	10.7	104.9	-19.8	18.4	-2.7	1.9
O=C(/C=C/c1cccc(Br)c1)N1CCN(c2cccc(C(F)(F)F)c2)CC1	9.2	103.5	3.0	23.9*	0.6	-7.3
CN1CCC[C@H]1CCNc1ccc2c(=O)c3ccccc3n(C)c2c1	-1.9	150.1	.	2.3	82.3*	40.1
SMILES	MBD2 inh	DSG3 Ab inh	NS3 helicase inh	UHRF1 binding	SUMO1 PPI mod	DNMT1 inh
O=C(CSc1n[nH]c(=O)[nH]c1=O)Nc1ccc2c(c1)C(=O)c1ccccc1C2=O	-6.4	91.5	2.2	11.9	95.6*	45.3
CN(C)c1ccc(C=c2c3ccccc3n3c2c2c([n+]3C)CCCC2)cc1	10.2	103.5	.	38.3*	-86.7	24.7
Cn1c(N)c(C(=O)COC(=O)c2nc(Cl)ccc2Cl)c(=O)n(C)c1=O	1.1	116.4	-3.8	-0.7	19.3	5.2
Cc1ccc(NC(=O)C2CCN(S(=O)(=O)c3cnc[nH]3)CC2)cc1C	3.1	116.7	-12.3	-0.4	-0.3	5.5
O=C(Nc1ccc2c(c1)OCCO2)c1ccc2ccccc2n1	-6.1	126.1	-19.1	22.0*	-7.5	-2.7
COc1ccc(-c2nc3c4ccccc4ccn3c2Cc2cccc(Cl)c2)cc1OC	5.5	.	.	23.4*	-6.4	-6.8
COc1cc2ccccc2cc1C(=O)Nc1ccc(Br)cn1	2.4	88.8*	5.9	4.3	-8.3	3.5
COc1ccc(CCNC(=O)COc2ccc(-c3ccc(C)cc3)cc2)cc1OC	1.2	83.1*	-13.9	4.4	3.1	-4.7
NS(=O)(=O)c1ccc(N/N=C/c2ccc3c(c2)OCO3)c([N+](=O)[O-])c1	-7.8	30.9*	1.0	-1.2	-15.3	-0.8
COc1ccc(/C=C/C(=O)NC(=S)Nc2cc([N+](=O)[O-])ccc2O)cc1OC	1.9	85.3*	6.8	-1.2	12.6	-14.4
CC1CCN(C(=O)c2ccc(S(=O)(=O)N3CCCC3)cc2)CC1	2.1	96.1	.	40.6*	37.2	0.0
COc1cc([N+](=O)[O-])ccc1NC(=O)Cc1ccc(C)cc1	-2.7	98.5	-4.4	2.1	-19.1	3.2
COc1ccc(CCNC(=O)c2cc3c(=O)n4cccc(C)c4nc3s2)cc1OC	0.1	.	3.8	-1.0	40.0*	0.6
O=C(O)CC(CNS(=O)(=O)c1cccc2nsnc12)c1ccccc1 (stereo not given)	-0.1	40.2*	-12.4	-1.8	-17.0	5.4
COc1cc(NC(=O)c2ccccc2)c(OC)cc1Cl	-1.0	115.2	-2.9	-0.2	1.3	-2.7
Cc1nc2ccc(C(=O)N3c4ccccc4CC3C)cc2s1 (stereo not given)	5.4	100.1	-4.4	23.2*	0.1	-1.4
CN(C)C(=O)c1cn(-c2ccccc2)nc1-c1cccc([N+](=O)[O-])c1	2.0	104.6	-14.8	-1.5	-14.6	-0.7
COc1ccc(N2CCN(CCCNC(=O)Cn3c(=O)c4cccn4c4ccccc43)CC2)cc1	0.3	127.6	-8.1	-2.8	3.3	2.4
COc1ccc(CN(CC(=O)NCC2CCCO2)C(=O)CNS(=O)(=O)c2ccc(C)cc2)cc1 (stereo not given)	-2.6	111.5	4.8	2.6	-4.7	-1.1
O=C(Nc1ccccc1)c1ccccc1OCc1ccc(S(=O)(=O)N2CCOCC2)cc1	0.3	67.2*	-14.8	3.0	2.4	2.6
O=C(O)Cc1nc2nc3c(c(=O)n2[nH]1)CCCC3	-4.8	.	0.1	-2.5	5.1	-1.0
CC(=O)N1CCN(C(=O)c2cc(S(=O)(=O)NCc3ccccc3)ccc2C)CC1	0.8	107.5	13.9	1.6	7.2	2.3
CCOc1ccc(-c2nnc(-c3snc(-c4ccc(F)cc4)c3N=CN(C)C)o2)cc1	-3.5	87.2	4.4	-1.1	47.1*	1.2
O=C1CCN2C=Nc3cccc4ccc1c2c34	-20.6	108.7	4.5	-99.4	2.4	75.6*

Screens from PubChem.
